Measurements published in ChEMBL document CHEMBL1127290, “1-(2,5-Dimethoxy-4-(trifluoromethyl)phenyl)-2-aminopropane: a potent serotonin 5-HT2A/2C agonist” (J Med Chem, 1994).
Values joined by “and” are separate entries in the source; they are usually repeats but may differ in a detail not shown here. Identical values can stand only once.

How the values were obtained:
[1] = biological target: T1, 5-hydroxytryptamine receptor 1A (Rattus norvegicus, UniProt P19327); test: Tested for the binding affinity against the site labelled by the 5-hydroxytryptamine 1A receptor agonist [3H]- 8-OH-DPAT
T1 sequence (P19327 whole entry): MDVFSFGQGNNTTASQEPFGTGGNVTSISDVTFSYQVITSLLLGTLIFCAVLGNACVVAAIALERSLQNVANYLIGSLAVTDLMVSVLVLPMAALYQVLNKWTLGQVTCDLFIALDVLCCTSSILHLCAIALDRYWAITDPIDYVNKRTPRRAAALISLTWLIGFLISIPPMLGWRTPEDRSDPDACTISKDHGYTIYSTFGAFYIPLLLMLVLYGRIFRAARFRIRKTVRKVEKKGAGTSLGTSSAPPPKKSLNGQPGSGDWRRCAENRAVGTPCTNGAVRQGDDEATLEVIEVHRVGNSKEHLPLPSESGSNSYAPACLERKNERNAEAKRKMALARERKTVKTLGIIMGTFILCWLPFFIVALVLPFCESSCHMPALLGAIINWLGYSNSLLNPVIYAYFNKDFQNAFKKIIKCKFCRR
Summary of the method: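 [3H]-8-OH-DPAT binding in rat brain homogenate (frontal cortex or hippocampus) in 50 mM Tris HCl pH 7.4 with EDTA, ascorbate and pargyline; 200–400 μg protein. 15 min at 37 °C, then GF/C filtration. Nonspecific binding defined by 10 μM 5-HT. Triplicates, scintillation counting.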

[2] = biological target: T2, Serotonin receptor 2a and 2c (5HT2A and 5HT2C) (Rattus norvegicus, UniProt P08909+P14842); test: Tested for the binding affinity against the site labelled by the 5-hydroxytryptamine 2A receptor - 5-hydroxytryptamine 2C receptor antagonist [3H] ketanserin; type: protein assay
Summary of the method: (§1)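 Rat frontal cortex homogenate in 50 mM Tris HCl pH 7.4 with 0.5 mM EDTA, 0.1% ascorbate, pargyline and 5.7 mM CaCl2; 200–400 μg protein. […] Nonspecific binding defined by 10 μM cinanserin. Triplicate determinations, scintillation counting.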

[3] = biological target: T2, Serotonin receptor 2a and 2c (5HT2A and 5HT2C); test: Tested for the binding affinity against the site labelled by the 5-hydroxytryptamine 2A receptor - 5-hydroxytryptamine 2C receptor agonist [125I]- - (+/-)DOI; type: protein assay
Summary of the method: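 Rat frontal cortex homogenate, pooled and preincubated twice at 37 °C. Buffer was 50 mM Tris HCl pH 7.4 with 0.5 mM EDTA, 0.1% ascorbate, pargyline and MgCl2; 200–400 μg protein. 0.1 nM [125I]DOI was competed by 8–10 test concentrations, 15 min at 37 °C, then GF/C filtration. Nonspecific binding defined by 10 μM cinanserin. Triplicates, gamma counting.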

Rattus norvegicus [4] = organism: Rattus norvegicus; test: Effective dose in rat; type: functional
Summary of the method: (§2)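 Rats trained on a two-lever FR50 food-reinforced task to discriminate LSD tartrate (0.08 mg/kg, ip, 30 min pre-session) from saline. Test drugs were given ip in 0.9% saline, 1 mL/kg, 30 min before extinction test sessions ended at 50 presses; failure within 5 min was scored as disruption. Quantal %SDL per dose. ED50 with 95% CI by Litchfield–Wilcoxon log-probit, not calculated if ≥50% disrupted.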

[5] = biological target: T2, Serotonin receptor 2a and 2c (5HT2A and 5HT2C); test: Tested for the binding affinity against the site labelled by the 5-hydroxytryptamine 2A receptor - 5-hydroxytryptamine 2C receptor antagonist [3H]- ketanserin; type: protein assay; summary of the method: as §1
Rattus norvegicus [6] = organism: Rattus norvegicus; test: The percentage of rats selecting the drug lever at each dose; type: functional; summary of the method: as §2

Compound	Ki [1] [nM]	Ki [2] [nM]	Ki [3] [nM]	ED50 (Rattus norvegicus [4]) [µmol/kg]	Ki [5] [nM]	SDL (Rattus norvegicus [6])
COc1cc(C(F)(F)F)c(OC)cc1CCN	3420	74.5	1.1	0.82	–	–
COc1cc(CCN)c(OC)cc1I	–	–	1.9	1.04	80.9	–
COc1cc(CC(C)N)c(OC)cc1I (centres undefined)	–	–	–	0.97	–	80% [middle of 4 runs]
COc1cc(C(F)(F)F)c(OC)cc1CC(C)N (centres undefined)	2220	–	1.5	–	33	62.5% and 80% and 100%
COc1cc(CC(C)N)c(OC)cc1Br (centres undefined) [BROLAMFETAMINE]	–	–	–	1.12	–	–
